Data from ChEMBL document CHEMBL4049439, “Synthesis and Characterization of Tetrahydropyran-Based Bacterial Topoisomerase Inhibitors with Antibacterial Activity against Gram-Negative Bacteria” (J Med Chem, 2017).
In brackets after ≈: the same amount, converted by molar mass.

How the values were obtained:
Escherichia coli [1] = experiment: Antibacterial activity against Escherichia coli MG1655 harboring rfac deletion mutant by CLSI broth microdilution method; type: functional; conditions: K-12 substr. MG1655
In short: (§1)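 MIC (μg/mL) measured against engineered derivatives of E. coli MG1655. ΔrfaC has truncated LPS (raised permeability). ΔtolC lacks the outer-membrane TolC efflux component. ΔacrAB lacks the AcrAB efflux system of the cytoplasmic membrane.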

[2] = Terminal half-life in Wistar rat at 1 mg/kg, iv by LC-MS/MS analysis; type: ADME, organism-based; conditions: in vivo, read-out: beta t1/2 (converted)
In short: (§2)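 Rats dosed iv at 10 mg/kg or 1 mg/kg. Dose-normalized AUC (μg·h/(mL·dose)) and its unbound counterpart derived via fraction unbound. Clearance, unbound clearance, Vdss and half-life also derived.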

Rattus norvegicus [3] = experiment: Dose normalized unbound AUC in Wistar rat at 1 mg/kg, iv by LC-MS/MS analysis; type: ADME, organism-based; conditions: in vivo; in short: as §2
Acinetobacter baumannii = experiment: Antibacterial activity against fluoroquinolone-resistant Acinetobacter baumannii T6474 by CLSI broth microdilution method; type: functional
Escherichia coli [4] = experiment: Ratio of MIC for wild-type Escherichia coli MG1655 to MIC for Escherichia coli MG1655 harboring AcrAB deletion mutant; type: functional, K-12 substr. MG1655
In short: (§3)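 Fold change in MIC for each MG1655 derivative (ΔacrAB, ΔrfaC, ΔtolC) relative to the MIC measured on wild-type E. coli MG1655, with both MICs in μg/mL.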

Rattus norvegicus [5] = experiment: Unbound clearance in Wistar rat at 1 mg/kg, iv by LC-MS/MS analysis; type: ADME, organism-based; conditions: in vivo; in short: as §2
[6] = Inhibition of wild-type Pseudomonas aeruginosa DNA gyrase supercoiling activity using relaxed pBR322 DNA as substrate by ethidium bromide based agarose gel electrophoresis
[7] = Fraction unbound in Wistar rat plasma at 1 mg/kg, iv by rapid equilibrium dialysis; type: ADME, organism-based; in short: as §2
[8] = Inhibition of wild-type Pseudomonas aeruginosa DNA topoisomerase-4 mediated supercoiled pBR322 DNA relaxation by ethidium bromide based agarose gel electrophoresis
[9] = Inhibition of wild-type Acinetobacter baumannii DNA topoisomerase-4 mediated supercoiled pBR322 DNA relaxation by ethidium bromide based agarose gel electrophoresis
Escherichia coli [10] = experiment: Antibacterial activity against Escherichia coli MG1655 harboring AcrAB deletion mutant by CLSI broth microdilution method; type: functional; conditions: K-12 substr. MG1655; in short: as §1
[11] = Clearance in Wistar rat at 1 mg/kg, iv by LC-MS/MS analysis; type: ADME, organism-based; conditions: in vivo; in short: as §2
Escherichia coli [12] = experiment: Ratio of MIC for wild-type Escherichia coli MG1655 to MIC for Escherichia coli MG1655 harboring rfac deletion mutant; type: functional, K-12 substr. MG1655; in short: as §3
[13] = Lipophilicity, log D of the compound at pH 7.4; type: physicochemical; conditions: buffer
Rattus norvegicus [14] = experiment: Dose normalized AUC in Wistar rat at 1 mg/kg, iv by LC-MS/MS analysis; type: ADME, organism-based; conditions: in vivo
Escherichia coli [15] = experiment: Antibacterial activity against Escherichia coli MG1655 harboring tolC deletion mutant by CLSI broth microdilution method; type: functional; conditions: K-12 substr. MG1655; in short: as §1
Escherichia coli [16] = experiment: Antibacterial activity against wild-type Escherichia coli MG1655 by CLSI broth microdilution method; type: functional; conditions: K-12 substr. MG1655
In short: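 MIC (μg/mL) determined on wild-type E. coli MG1655, the parent of isogenic strains with truncated LPS or deleted TolC or AcrAB efflux.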

Escherichia coli [17] = experiment: Ratio of MIC for wild-type Escherichia coli MG1655 to MIC for Escherichia coli MG1655 harboring tolC deletion mutant; type: functional, K-12 substr. MG1655; in short: as §3
[18] = Volume of distribution at steady state in Wistar rat at 1 mg/kg, iv by LC-MS/MS analysis; type: ADME, organism-based; conditions: in vivo, read-out: Vdss
In short: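 Rats received a single intravenous dose of 10 or 1 mg/kg depending on the compound. Clearance, unbound clearance, Vdss, terminal half-life and dose-normalized AUC were derived from plasma exposure, with unbound fraction (fu) reported for this species.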

[19] = Inhibition of wild-type Acinetobacter baumannii DNA gyrase supercoiling activity using relaxed pBR322 DNA as substrate by ethidium bromide based agarose gel electrophoresis

In the case of COc1ccc2ncc(F)c(C[C@H](O)[C@@H]3CC[C@@H](NCc4ccc5c(n4)NC(=O)CO5)CO3)c2n1, the MIC (Escherichia coli [1]) is reported as 0.031 µg/mL (≈ 0.0641 µM), the half-life [2] is reported as 1.3 h and the fAUC/dose (Rattus norvegicus [3]) is reported as 39 µg·h/mL. It also gave an MIC (Acinetobacter baumannii) of 0.125 µg/mL (≈ 0.259 µM), a Ratio (Escherichia coli [4]) of 100 and a CL free (Rattus norvegicus [5]) of 430 mL/min/kg. For the same compound, the IC50 [6] was 0.125 µM, the fraction unbound [7] was 0.086 and the IC50 [8] was 0.125 µM. The IC50 [9] was 0.125 µM, the MIC (Escherichia coli [10]) was 0.004 µg/mL (≈ 0.00827 µM) and the clearance [11] was 37 mL/min/kg. The Ratio (Escherichia coli [12]) was 16, the logD [13] was 2 and the AUC/dose (Rattus norvegicus [14]) was 457 ng·h/mL. The MIC (Escherichia coli [15]) was 0.004 µg/mL (≈ 0.00827 µM), the MIC (Escherichia coli [16]) was 0.5 µg/mL (≈ 1.03 µM) and the Ratio (Escherichia coli [17]) was 100. The Vd [18] was 2.5 L/kg and the IC50 [19] was 0.125 µM.
